# Reference: PubChem BioAssay
# Some of the results follow. Records with an inconclusive call do not appear. Calls of active or inactive are those of the source.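 Rule for the calls, unless noted: active = thallium entry rate above the same plate's blocked-transporter control wells by more than 3 SD; inconclusive = the two repeat wells disagree; inactive = the rest.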
# Target: Solute carrier family 12 member 5 (Homo sapiens) (UniProt Q9H2X9)
# Test: KCC2 modulators in sodium-free buffer, confirmation, cell-based, HEK293 KCC2, thallium flux, secondary assay (AID 1713;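 active = thallium flux slope above the same plate's solvent-only control mean plus 3 SD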)
# Details: FluoZin2 fluorescence, at 10 µM, active compounds read high
# Procedure, shortened: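 System: HEK/KCC2 cells | Compound: 10 µM single dose, 0.1% DMSO | Repeats: Two replicates | Benchmarks: Bumetanide 2 mM positive, DMSO negative | Times: Dye loading 48 min | Signal: FluoZin2 fluorescence, 480/540 nm, 1 Hz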
# Sequence of Solute carrier family 12 member 5 (Homo sapiens) (Q9H2X9 whole entry, looked up): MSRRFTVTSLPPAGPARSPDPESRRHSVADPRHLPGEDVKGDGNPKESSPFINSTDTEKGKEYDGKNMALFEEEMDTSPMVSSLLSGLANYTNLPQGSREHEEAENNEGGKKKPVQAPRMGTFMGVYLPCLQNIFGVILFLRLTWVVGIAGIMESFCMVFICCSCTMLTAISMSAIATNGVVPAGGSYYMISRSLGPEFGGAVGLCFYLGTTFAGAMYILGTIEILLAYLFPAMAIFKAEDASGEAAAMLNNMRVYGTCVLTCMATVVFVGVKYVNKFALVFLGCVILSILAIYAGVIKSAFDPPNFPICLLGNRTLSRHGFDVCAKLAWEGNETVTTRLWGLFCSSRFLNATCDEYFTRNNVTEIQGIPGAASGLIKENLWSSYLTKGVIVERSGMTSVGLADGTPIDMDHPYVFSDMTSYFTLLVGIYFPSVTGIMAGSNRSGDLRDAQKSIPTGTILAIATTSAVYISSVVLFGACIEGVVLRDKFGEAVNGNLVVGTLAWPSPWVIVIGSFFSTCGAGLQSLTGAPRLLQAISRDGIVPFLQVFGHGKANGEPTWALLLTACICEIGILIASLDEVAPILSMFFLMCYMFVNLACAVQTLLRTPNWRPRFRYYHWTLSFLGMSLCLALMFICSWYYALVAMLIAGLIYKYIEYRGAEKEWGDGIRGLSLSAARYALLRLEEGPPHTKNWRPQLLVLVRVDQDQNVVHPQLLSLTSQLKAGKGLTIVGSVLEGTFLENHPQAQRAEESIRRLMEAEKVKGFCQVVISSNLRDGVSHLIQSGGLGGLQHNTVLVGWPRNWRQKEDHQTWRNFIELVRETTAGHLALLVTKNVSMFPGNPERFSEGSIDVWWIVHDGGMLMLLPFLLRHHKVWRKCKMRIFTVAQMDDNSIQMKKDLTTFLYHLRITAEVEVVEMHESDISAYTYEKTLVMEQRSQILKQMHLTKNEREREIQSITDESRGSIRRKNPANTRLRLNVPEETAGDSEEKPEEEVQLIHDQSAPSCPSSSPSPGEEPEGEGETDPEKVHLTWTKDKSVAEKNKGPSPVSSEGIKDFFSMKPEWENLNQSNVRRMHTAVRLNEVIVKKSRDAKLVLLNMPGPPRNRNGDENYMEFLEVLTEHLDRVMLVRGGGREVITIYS
row,SMILES,normalised thallium flux (F/F0 slope)
1,CC(=O)NNC(=O)c1csc(Cc2c(Cl)sc3ccc(Cl)cc23)n1,0.00965 (inactive)
2,Cc1ccc(N=Cc2c(O)n(-c3nccs3)c(=O)c3ccccc23)c(C)c1,0.000176 (active)
3,Cc1cc(C)c2cc(CN(Cc3cccs3)Cc3nnnn3CC3CCCO3)c(=O)[nH]c2c1 (stereo not drawn),0.0146 (inactive)
4,O=c1c2ccccc2[nH]c(=S)n1CCN1CCC(=C(c2ccc(F)cc2)c2ccc(F)cc2)CC1,0.00677 (inactive)
5,COc1ccccc1N1CCN(C(=O)CSc2ncnc3c2cnn3-c2ccc(C)c(C)c2)CC1,0.00591 (inactive)
6,O=C(Cn1c(-c2ccc(Cl)cc2)noc1=O)N1CCN(c2ccccc2F)CC1,0.00839 (inactive)
7,O=C(Oc1c(-c2ccco2)oc2ccccc2c1=O)c1cccnc1,0.0222 (active)
8,COc1cccc2sc(Nc3nc(C)c(C(C)=O)s3)nc12,0.00922 (inactive)
9,CCCCn1c(=S)[nH]c2ncccc2c1=O,0.0429 (active)
10,Cc1c(C(=O)NC(=S)NCc2cccnc2)oc2ccccc12,0.025 (active)
11,CS(=O)(=O)N(CC(=O)N1CCN(c2ccc(F)cc2)CC1)C1CCCCC1,0.00629 (inactive)
12,Cc1ccc(C)c(NC(=S)NNC(=S)Nc2ccc(C(C)C)cc2)c1,0.0145 (inactive)
13,COC(=O)c1sc(NC(=S)NC(=O)c2ccc(C)cc2)nc1C,0.0256 (active)
14,CC1CCCCN1S(=O)(=O)c1ccc(C(=O)Nc2nnc(-c3cccs3)o2)cc1 (stereo not drawn),0.0106 (inactive)
15,O=C(Nc1ccc2oc(-c3ccccc3F)nc2c1)c1ccco1,0.0157 (inactive)
16,Cn1c(C(=O)NCCc2ccsc2)cc2c(=O)n(C)c3ccccc3c21,0.00557 (inactive)
17,COc1cc(OC)cc(C(=O)NCCSCc2ccco2)c1,0.00951 (inactive)
18,O=S(=O)(c1cccc(S(=O)(=O)N2CCC(n3nnc4ccccc43)CC2)c1)N1CCCCC1,0.00996 (inactive)
19,CSc1ncnc2sc(C)c(C)c12,0.00741 (inactive)
20,O=C(Nc1ccn(Cc2ccccc2)n1)c1cccc(F)c1,0.00622 (inactive)

row,SMILES,normalised thallium flux (F/F0 slope)
1,COCCn1c(C)cc(C(=O)CSc2ncnc3sc4c(c23)CCC4)c1C,0.0102 (inactive)
2,COc1cccc(NC(=S)NC(=O)c2c(Cl)c(C)nn2C)c1,0.0264 (active)
3,O=C(C1CCN(c2nnc(-n3cccc3)s2)CC1)N1CCc2ccccc2C1,0.00728 (inactive)
4,O=C(CSc1ccc(-c2cccs2)nn1)Nc1ccccc1F,0.00973 (inactive)
5,CC1Cc2ccccc2N1C(=O)CSc1nc2ccccc2o1 (stereo not drawn),0.00599 (inactive)
6,COc1ccc(Cl)cc1C(=O)NNC(=S)NC(=O)/C=C/c1ccco1,0.0165 (inactive)
7,COc1ccccc1-n1cnc2cc(NS(=O)(=O)c3ccccc3)ccc21,0.00507 (inactive)
8,CCCCC(CC)CNC(=O)C(=O)C1C(=O)Nc2ccccc21 (stereo not drawn),0.0112 (inactive)
9,Cc1ccc(OCC(=O)N2CCN(C(=O)c3cccnc3)CC2)cc1,0.00886 (inactive)
10,Oc1c(Cl)cc(Cl)c(Cl)c1Cc1c(O)c(Cl)cc(Cl)c1Cl,0.0104 (inactive)
11,O=C(c1cc(-c2ccc(O)cc2)on1)N1CCCc2ccccc21,0.00967 (inactive)
12,Cn1c(CCCOc2ccc(Cl)cc2Cl)n[nH]c1=S,0.00558 (inactive)
13,Fc1ccc(COc2cccc(-c3n[nH]c(=S)o3)c2)cc1,0.0171 (inactive)
14,O=C(Cc1csc(Nc2nc(=S)[nH]c3ccccc23)n1)NCCCN1CCN(c2cccc(Cl)c2)CC1,0.0134 (active)
15,CCCCn1c(SCC(=O)NCC2CCCO2)nc2ccc(N3CCOCC3)cc2c1=O (stereo not drawn),0.0177 (inactive)
16,Cc1cc(C(=O)NNC(=S)Nc2ccccc2C)cs1,0.00983 (inactive)
17,Cc1ccccc1NC(=S)NNC(=O)c1cccc(Br)c1,0.0117 (inactive)
18,O=C(CNCc1cccs1)Nc1cc(S(=O)(=O)N2CCCC2)ccc1Cl,0.00507 (inactive)
19,Cc1ccc(-n2ncc3c(Nc4cccc(C(=O)O)c4)ncnc32)cc1,0.00874 (inactive)

# System: not listed separately
# Test: PubChem AID 1714;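 note: raw slope of fluorescence over initial fluorescence between 10 and 20 s after thallium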
# Details: HEK293-KCC2 + bumetanide/ouabain, thallium flux FluoZin2; at 10 µM; active compounds read high
# Procedure, shortened: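 Test system: KCC2-expressing HEK cells; Reagent: thallium stimulus; Dosing: single compound dose, 10 µM final, 0.1% DMSO; Schedule: overnight culture 37 °C, dye loading 48 min; Detection: FluoZin2 thallium-flux fluorescence; Read-out basis: baseline-normalized fluorescence (F/F0) slope, 10–20 s post thallium.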
row,SMILES,normalized thallium flux
1,CC(=O)NNC(=O)c1csc(Cc2c(Cl)sc3ccc(Cl)cc23)n1,0.0419 (active)
2,Cc1ccc(N=Cc2c(O)n(-c3nccs3)c(=O)c3ccccc23)c(C)c1,-0.00484 (active)
3,Cc1cc(C)c2cc(CN(Cc3cccs3)Cc3nnnn3CC3CCCO3)c(=O)[nH]c2c1 (stereo not drawn),0.0043 (inactive)
4,O=c1c2ccccc2[nH]c(=S)n1CCN1CCC(=C(c2ccc(F)cc2)c2ccc(F)cc2)CC1,0.0111 (active)
5,COc1ccccc1N1CCN(C(=O)CSc2ncnc3c2cnn3-c2ccc(C)c(C)c2)CC1,0.00504 (inactive)
6,O=C(Cn1c(-c2ccc(Cl)cc2)noc1=O)N1CCN(c2ccccc2F)CC1,0.00664 (inactive)
7,O=C(Oc1c(-c2ccco2)oc2ccccc2c1=O)c1cccnc1,0.0675 (active)
8,COc1cccc2sc(Nc3nc(C)c(C(C)=O)s3)nc12,0.0124 (active)
9,CCCCn1c(=S)[nH]c2ncccc2c1=O,0.12 (active)
10,Cc1c(C(=O)NC(=S)NCc2cccnc2)oc2ccccc12,0.0479 (active)
11,CS(=O)(=O)N(CC(=O)N1CCN(c2ccc(F)cc2)CC1)C1CCCCC1,0.00489 (inactive)
12,Cc1ccc(C)c(NC(=S)NNC(=S)Nc2ccc(C(C)C)cc2)c1,0.00979 (active)
13,COC(=O)c1sc(NC(=S)NC(=O)c2ccc(C)cc2)nc1C,0.104 (active)
14,CC1CCCCN1S(=O)(=O)c1ccc(C(=O)Nc2nnc(-c3cccs3)o2)cc1 (stereo not drawn),0.0292 (active)
15,O=C(Nc1ccc2oc(-c3ccccc3F)nc2c1)c1ccco1,0.00477 (inactive)
16,Cn1c(C(=O)NCCc2ccsc2)cc2c(=O)n(C)c3ccccc3c21,0.00386 (inactive)
17,COc1cc(OC)cc(C(=O)NCCSCc2ccco2)c1,0.00654 (inactive)
18,O=S(=O)(c1cccc(S(=O)(=O)N2CCC(n3nnc4ccccc43)CC2)c1)N1CCCCC1,0.00678 (inactive)
19,CSc1ncnc2sc(C)c(C)c12,0.0121 (active)
20,O=C(Nc1ccn(Cc2ccccc2)n1)c1cccc(F)c1,0.00499 (inactive)

row,SMILES,normalized thallium flux
1,COCCn1c(C)cc(C(=O)CSc2ncnc3sc4c(c23)CCC4)c1C,0.013 (active)
2,COc1cccc(NC(=S)NC(=O)c2c(Cl)c(C)nn2C)c1,0.063 (active)
3,O=C(C1CCN(c2nnc(-n3cccc3)s2)CC1)N1CCc2ccccc2C1,0.00506 (inactive)
4,O=C(CSc1ccc(-c2cccs2)nn1)Nc1ccccc1F,0.00689 (inactive)
5,CC1Cc2ccccc2N1C(=O)CSc1nc2ccccc2o1 (stereo not drawn),0.0054 (inactive)
6,COc1ccc(Cl)cc1C(=O)NNC(=S)NC(=O)/C=C/c1ccco1,0.0479 (active)
7,COc1ccccc1-n1cnc2cc(NS(=O)(=O)c3ccccc3)ccc21,0.00527 (inactive)
8,CCCCC(CC)CNC(=O)C(=O)C1C(=O)Nc2ccccc21 (stereo not drawn),0.0356 (active)
9,Cc1ccc(OCC(=O)N2CCN(C(=O)c3cccnc3)CC2)cc1,0.00586 (inactive)
10,Oc1c(Cl)cc(Cl)c(Cl)c1Cc1c(O)c(Cl)cc(Cl)c1Cl,0.0366 (active)
11,O=C(c1cc(-c2ccc(O)cc2)on1)N1CCCc2ccccc21,0.00639 (inactive)
12,Cn1c(CCCOc2ccc(Cl)cc2Cl)n[nH]c1=S,0.00856 (active)
13,Fc1ccc(COc2cccc(-c3n[nH]c(=S)o3)c2)cc1,0.101 (active)
14,O=C(Cc1csc(Nc2nc(=S)[nH]c3ccccc23)n1)NCCCN1CCN(c2cccc(Cl)c2)CC1,0.0417 (active)
15,CCCCn1c(SCC(=O)NCC2CCCO2)nc2ccc(N3CCOCC3)cc2c1=O (stereo not drawn),0.0198 (active)
16,Cc1cc(C(=O)NNC(=S)Nc2ccccc2C)cs1,0.0117 (active)
17,Cc1ccccc1NC(=S)NNC(=O)c1cccc(Br)c1,0.028 (active)
18,O=C(CNCc1cccs1)Nc1cc(S(=O)(=O)N2CCCC2)ccc1Cl,0.00419 (inactive)
19,Cc1ccc(-n2ncc3c(Nc4cccc(C(=O)O)c4)ncnc32)cc1,0.00541 (inactive)
